Data as given in article PMC4910733 (Oncoimmunology, 2015).

Columns and labels:
Recombinant human ADAM10 = target: T1, Recombinant human ADAM10 (Homo sapiens, UniProt O14672); assay: In vitro enzymatic inhibition assay; assay type: biochemical; conditions: read-out: ADAM10 IC50; average of three determinations, SD <10%
T1 sequence (O14672 214-748): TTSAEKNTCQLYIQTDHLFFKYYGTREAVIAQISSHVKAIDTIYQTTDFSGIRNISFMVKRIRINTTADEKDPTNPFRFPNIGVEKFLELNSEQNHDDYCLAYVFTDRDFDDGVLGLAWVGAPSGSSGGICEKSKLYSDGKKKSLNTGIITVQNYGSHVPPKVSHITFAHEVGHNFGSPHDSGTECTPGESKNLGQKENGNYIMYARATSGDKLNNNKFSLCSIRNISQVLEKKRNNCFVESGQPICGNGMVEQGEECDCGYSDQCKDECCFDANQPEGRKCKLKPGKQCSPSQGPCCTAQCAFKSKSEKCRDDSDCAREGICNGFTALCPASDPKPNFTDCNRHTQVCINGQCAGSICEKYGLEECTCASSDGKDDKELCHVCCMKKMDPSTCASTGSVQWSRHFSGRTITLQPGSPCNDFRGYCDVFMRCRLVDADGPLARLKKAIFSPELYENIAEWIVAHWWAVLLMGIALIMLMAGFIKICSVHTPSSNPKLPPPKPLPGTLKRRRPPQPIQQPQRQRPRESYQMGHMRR

MMP-2 = target: T2, MMP-2 (Homo sapiens, UniProt P08253); assay: MMP inhibition assay; assay type: biochemical; conditions: read-out: MMP2 IC50; average of three determinations, SD <10%
T2 sequence (P08253 110-660): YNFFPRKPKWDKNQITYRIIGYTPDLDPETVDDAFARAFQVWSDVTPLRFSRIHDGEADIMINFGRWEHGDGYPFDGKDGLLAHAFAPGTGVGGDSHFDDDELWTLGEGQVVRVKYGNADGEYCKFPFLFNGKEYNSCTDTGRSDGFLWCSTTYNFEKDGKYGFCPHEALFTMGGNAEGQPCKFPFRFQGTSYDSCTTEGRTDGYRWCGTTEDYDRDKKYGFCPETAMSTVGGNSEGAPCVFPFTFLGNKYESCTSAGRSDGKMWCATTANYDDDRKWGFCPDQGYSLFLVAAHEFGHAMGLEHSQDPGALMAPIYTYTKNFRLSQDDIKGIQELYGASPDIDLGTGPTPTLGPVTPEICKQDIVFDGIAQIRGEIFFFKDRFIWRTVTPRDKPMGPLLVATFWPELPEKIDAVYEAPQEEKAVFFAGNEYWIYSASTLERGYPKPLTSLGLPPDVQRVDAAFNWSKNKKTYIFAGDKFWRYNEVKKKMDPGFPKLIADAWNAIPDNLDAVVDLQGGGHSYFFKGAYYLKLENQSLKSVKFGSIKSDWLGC
How it was run: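 Pro-MMP-2 was activated with APMA 2 mM, 1 h, 37°C. Enzyme (0.56 nM final) and test compound were incubated 3 h at 25°C in 50 mM Tris pH 7.5, 150 mM NaCl, 10 mM CaCl2, 0.05% Brij-35, 1% DMSO. Mca-Lys-Pro-Leu-Gly-Leu-Dap(Dnp)-Ala-Arg-NH2 at 2 µM final. Fluorescence (ex 325/em 400 nm) recorded every 15 s for 20 min, in duplicate. IC50 from vi/vo = 1/(1+[I]/IC50).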

MMP-9 = MMP-9 (Homo sapiens, UniProt P14780); assay: MMP inhibition assay; assay type: biochemical; conditions: read-out: MMP9 IC50; average of three determinations, SD <10%
Sequence of MMP-9 (P14780 107-707 limits assumed): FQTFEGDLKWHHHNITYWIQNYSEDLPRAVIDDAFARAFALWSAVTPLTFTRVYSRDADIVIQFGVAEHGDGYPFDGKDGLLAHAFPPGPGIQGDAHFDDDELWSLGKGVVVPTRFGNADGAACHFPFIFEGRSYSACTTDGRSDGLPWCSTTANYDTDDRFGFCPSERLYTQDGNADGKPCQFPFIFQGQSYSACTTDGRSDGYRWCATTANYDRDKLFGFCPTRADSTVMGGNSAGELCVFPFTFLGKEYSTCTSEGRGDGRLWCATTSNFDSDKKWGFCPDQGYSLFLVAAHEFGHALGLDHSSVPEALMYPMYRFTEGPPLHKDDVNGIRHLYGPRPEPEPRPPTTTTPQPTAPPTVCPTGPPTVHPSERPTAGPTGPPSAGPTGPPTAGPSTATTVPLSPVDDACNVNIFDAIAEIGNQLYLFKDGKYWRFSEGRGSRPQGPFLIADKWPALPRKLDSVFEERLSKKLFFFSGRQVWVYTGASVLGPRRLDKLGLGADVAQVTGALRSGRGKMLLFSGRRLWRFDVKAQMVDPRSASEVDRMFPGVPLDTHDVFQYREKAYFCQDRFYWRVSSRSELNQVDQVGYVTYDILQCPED
How it was run: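 APMA-activated MMP-9 (1 mM, 1 h, 37°C), 1.3 nM final, was preincubated with test compound 3 h at 25°C in 50 mM Tris pH 7.5, 150 mM NaCl, 10 mM CaCl2, 0.05% Brij-35, 1% DMSO. Fluorogenic substrate Mca-Lys-Pro-Leu-Gly-Leu-Dap(Dnp)-Ala-Arg-NH2 at 2 µM final. Cleavage monitored (ex 325/em 400 nm) every 15 s for 20 min, in duplicate. IC50 via vi/vo = 1/(1+[I]/IC50).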

[1] = target: Recombinant human MMP-14 catalytic domain (Homo sapiens, UniProt P50281); assay: MMP inhibition assay; assay type: biochemical; conditions: read-out: MMP14 IC50; average of three determinations, SD <10%
How it was run: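 Recombinant human MMP-14 catalytic domain (1.0 nM final) was preincubated 3 h at 25°C with test compound in 50 mM Tris pH 7.5, 150 mM NaCl, 10 mM CaCl2, 0.05% Brij-35, 1% DMSO. Substrate Mca-Lys-Pro-Leu-Gly-Leu-Dap(Dnp)-Ala-Arg-NH2 at 2 µM final. Fluorescence (ex 325/em 400 nm) read every 15 s for 20 min, in duplicate. IC50 from vi/vo = 1/(1+[I]/IC50).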

[2] = test system: NK cell killing of HL cell lines (L428, L540, KMH2); assay type: cell-based, human; conditions: L428 and L540 treated 24 h at 10 μM, E:T 10:1
How it was run: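 NK cells purified to >96%, stimulated with 0.5 µg/mL PHA plus 10 ng/mL rIL-2, then cultured 15 d in RPMI1640 with 10% FCS and rIL-2; n = 6. Target HL cells were pre-exposed 24 h to medium, DMSO or test compound (10 µM). 4-h 51Cr release at E:T 10:1. Some effectors received anti-NKG2D mAb (5 µg/mL) or isotype control. Specific lysis = (experimental − spontaneous)/(maximum − spontaneous).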

[3] = test system: HL cell lines, isolated MSC; assay: Toxicity by mitochondrial potential; assay type: cell-based, human; conditions: for toxic effect (mitochondrial potential, JC-1): HL cell lines or isolated MSC, 2.5 up to 10 μM, 48, 72 and 96 h (not shown)

IC50 (Recombinant human ADAM10) [nM]	IC50 (MMP-2) [nM]	IC50 (MMP-9) [nM]	IC50 [1] [nM]	SMILES	increase of NK cell killing [2]	toxic effect (mitochondrial potential, JC-1) [3]	toxicity (JC1 staining) ([3]; HL cell lines, 100 μM as pervanadate, 40 min at 37°C (not shown))
150	240	1630	19500	NC(=O)NCCC[C@@H](NS(=O)(=O)c1ccc(OCc2cc(Br)cc(Br)c2)cc1)C(=O)NO [JG26]	2–3 fold	did not exert any toxic effect	
				CNC(=O)[C@@H](NC(=O)[C@H](CCCc1ccccc1)[C@H](C)N(O)C=O)C(C)(C)C [GI254023X]	2–3 fold	did not exert any toxic effect	
				[Na+].[Na+].[Na+].[O]=[V]([O-])([O-])[O-] [Na3VO4, sodium orthovanadate]			not toxic
